Measured values from ChEMBL document CHEMBL2321792, “Synthesis and antimalarial activity of 3,3-spiroanellated 5,6-disubstituted 1,2,4-trioxanes” (ACS Med Chem Lett, 2013).
Calls of active or inactive are those of the source. The rule behind the calls is not given here.

Tested on: Plasmodium yoelii nigeriensis
Assay: Antimalarial activity against chloroquine, mefloquine and halofantrine-resistant Plasmodium yoelii nigeriensis infected in Swiss mouse assessed as protection against parasite-induced mortality at 96 mg/kg, im administered for 4 days measured on day 28
Type: functional, organism-based
Design: dose 96 mg/kg
Details: not given
Method in brief: (§1)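 Peters 4-day test in Swiss mice infected with multidrug-resistant P. yoelii nigeriensis. Groups of 5 mice were dosed once daily for 4 days at the stated mg/kg, oral or i.m. Mice were followed to day 28. Protection is the percentage of treated mice surviving to day 28, read from the alive/total count per group.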

| SMILES | Activity |
| --- | --- |
| C=C(c1ccccc1)[C@H]1OOC2(CCCCC2)O[C@@H]1c1ccccc1 (relative stereo) | inactive |
| C=C(c1ccccc1)[C@H]1OOC2(CCCC2)O[C@@H]1c1ccccc1 (relative stereo) | inactive |
| C=C(c1ccccc1)[C@H]1OOC2(O[C@@H]1c1ccccc1)C1CC3CC(C1)CC2C3 (relative stereo) | inactive |
| C=C(c1ccc(C)cc1)[C@H]1OOC2(O[C@@H]1c1ccc(C)cc1)C1CC3CC(C1)CC2C3 (relative stereo) | inactive |

Tested on: Plasmodium yoelii nigeriensis
Assay: Antimalarial activity against chloroquine, mefloquine and halofantrine-resistant Plasmodium yoelii nigeriensis infected in Swiss mouse assessed as suppression of parasitemia at 96 mg/kg, po administered for 4 days measured on day 4
Type: functional
Details: 96 h
Method in brief: (§2)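 Swiss mice infected with multidrug-resistant P. yoelii nigeriensis were treated by the Peters procedure: 5 per group, dosed daily for 4 days, oral or i.m. Parasitaemia was read on day 4 against an untreated control group. Suppression = [(c − t)/c] × 100, where c is control and t is treated parasitaemia. 100% means parasites were below the detection limit.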

| SMILES | inhibition in vivo at 96 mg/kg [%] |
| --- | --- |
| C=C(c1ccccc1)[C@H]1OOC2(CCCCC2)O[C@@H]1c1ccccc1 (relative stereo) | 34.5 |
| C=C(c1ccccc1)[C@H]1OOC2(CCCC2)O[C@@H]1c1ccccc1 (relative stereo) | 23.8 |
| C=C(c1ccccc1)[C@H]1OOC2(O[C@@H]1c1ccccc1)C1CC3CC(C1)CC2C3 (relative stereo) | 32.4 |
| C=C(c1ccc(C)cc1)[C@H]1OOC2(O[C@@H]1c1ccc(C)cc1)C1CC3CC(C1)CC2C3 (relative stereo) | 36.7 |

Tested on: Plasmodium yoelii nigeriensis
Assay: Antimalarial activity against chloroquine, mefloquine and halofantrine-resistant Plasmodium yoelii nigeriensis infected in Swiss mouse assessed as suppression of parasitemia at 96 mg/kg, im administered for 4 days measured on day 4
Type: functional
Details: 96 h, route intramuscular
Method in brief: as §2

| SMILES | inhibition in vivo at 96 mg/kg [%] |
| --- | --- |
| C=C(c1ccccc1)[C@H]1OOC2(CCCCC2)O[C@@H]1c1ccccc1 (relative stereo) | 22.3 |
| C=C(c1ccccc1)[C@H]1OOC2(CCCC2)O[C@@H]1c1ccccc1 (relative stereo) | 46.9 |
| C=C(c1ccccc1)[C@H]1OOC2(O[C@@H]1c1ccccc1)C1CC3CC(C1)CC2C3 (relative stereo) | 44.8 |
| C=C(c1ccc(C)cc1)[C@H]1OOC2(O[C@@H]1c1ccc(C)cc1)C1CC3CC(C1)CC2C3 (relative stereo) | 5.76 |

Tested on: Plasmodium yoelii nigeriensis
Assay: Antimalarial activity against chloroquine, mefloquine and halofantrine-resistant Plasmodium yoelii nigeriensis infected in Swiss mouse assessed as protection against parasite-induced mortality at 96 mg/kg, po administered for 4 days measured on day 28
Type: functional, organism-based
Design: dose 96 mg/kg, route po po po po po po po po po po po
Details: not given
Method in brief: as §1

| SMILES | Activity |
| --- | --- |
| C=C(c1ccccc1)[C@H]1OOC2(CCCCC2)O[C@@H]1c1ccccc1 (relative stereo) | inactive |
| C=C(c1ccccc1)[C@H]1OOC2(CCCC2)O[C@@H]1c1ccccc1 (relative stereo) | inactive |
| C=C(c1ccccc1)[C@H]1OOC2(O[C@@H]1c1ccccc1)C1CC3CC(C1)CC2C3 (relative stereo) | inactive |
| C=C(c1ccc(C)cc1)[C@H]1OOC2(O[C@@H]1c1ccc(C)cc1)C1CC3CC(C1)CC2C3 (relative stereo) | inactive |
